Measurements from ChEMBL document CHEMBL1137693, “Antiamoebic coumarins from the root bark of Adina cordifolia and their new thiosemicarbazone derivatives” (Eur J Med Chem, 2009).

experiment: Cytotoxicity against rat H9c2 cells assessed as cell viability at 3.125 to 200 ug/ml after 48 hrs by MTT assay; type: cell-based; details: read-out: Activity
Method in brief: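 Rat H9c2 cardiac myoblasts maintained in high-glucose DMEM with 10% heat-inactivated FBS and antibiotics at 37 °C, 5% CO₂. Subconfluent cells exposed 48 h to 3.125–200 μg/ml. MTT (5 mg/ml) added for 45 min at 37 °C; formazan dissolved in acid isopropanol, absorbance read at 570 nm (reference 655 nm). Viability relative to untreated controls; triplicate.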

Q: Which viability at 48 h does the source give for C/C(=N\NC(=S)NC12CC3CC(CC(C3)C1)C2)c1c(O)ccc2ccc(=O)oc12 here?
A: The viability at 48 h was greater than 80%.

Q: Which viability at 48 h does the source give for C/C(=N\NC(=S)NCc1ccccc1)c1c(O)ccc2ccc(=O)oc12 here?
A: The viability at 48 h was greater than 80%.

Q: Which viability at 48 h does the source give for C/C(=N\NC(=S)N1CCC(Cc2ccccc2)CC1)c1c(O)ccc2ccc(=O)oc12 here?
A: Its viability at 48 h is greater than 80%.
